Data reported in ChEMBL document CHEMBL1131493, “Inhibitors of farnesyl protein transferase. 4-Amido, 4-carbamoyl, and 4-carboxamido derivatives of 1-(8-chloro-6,11-dihydro-5H-benzo[5,6]- cyclohepta[1,2-b]pyridin-11-yl)piperazine and 1-(3-bromo-8-chloro-6,11- dihydro-5H-benzo[5,6]cyclohepta[1,2-b]pyridin-11-yl)piperazine” (J Med Chem, 1998).
pIC50: −log10 of the molar value.

Tests used:
[1] = In vivo antitumor efficacy in nude mice 0-24 hr after peroral dose of 25 mg/kg expressed as Area under the curve; assay type: ADME, organism-based; parameters: time < 24 hr, dose 25 mg/kg, route oral; conditions: nude, mouse, po
In short: (§1)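 Serum pharmacokinetics in nude mice or cynomolgus monkeys after oral (po) or iv dosing. Compounds were given as hydrochloride salts in 20% HPβCD unless otherwise noted. Other formulations were the hydrochloride salt in saline, the micronized free base in 20% HPβCD or corn oil (po) with saline for iv, or the hydrochloride salt in 0.4% methyl cellulose (po).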

[2] = (§2) Maximal plasma concentration in nude mice after 25 mg/kg oral dose; assay type: ADME, organism-based; parameters: dose 25 mg/kg, route oral; conditions: mouse; in short: as §1
Mus musculus [3] = assay: In vivo antitumor efficacy after peroral dose of 25 mg/kg in mice expressed as duration for which compound was present above IC50; assay type: ADME, organism-based; parameters: dose 25 mg/kg, route oral; conditions: po; in short: as §1
[4] = target: T1, Protein farnesyltransferase (Homo sapiens, UniProt P49354+P49356); assay: Inhibition of Farnesyltransferase from Ras-CVLS or Ras-CVLL in Cos-7 monkey kidney cells; assay type: cell-based, Chlorocebus aethiops
[5] = target: T1, Protein farnesyltransferase; assay: In vitro inhibition of farnesyltransferase farnesylation of the H-ras oncogene; assay type: protein-complex assay
[6] = In vivo antitumor efficacy in nude mice 0-24 hr after intravenous dose of 25 mg/kg expressed as Area under the curve; assay type: ADME, organism-based; parameters: time < 24 hr, dose 25 mg/kg, route intravenous; conditions: mouse; in short: as §1
[7] = Oral bioavailability in mouse (nude) (dose of 25 mg/kg); assay type: ADME, organism-based; conditions: in vivo; in short: as §1
[8] = In vivo antitumor efficacy in nude mice by injecting a dose of 25 mg/kg iv and serum half-life was determined; assay type: ADME, organism-based; parameters: dose 25 mg/kg, route intravenous; conditions: mouse; in short: as §1
[9] = target: geranylgeranyltransferase type-I (Rattus norvegicus, UniProt P53610+Q04631); assay: Inhibition of rat Geranylgeranyl transferase (GGPT); assay type: protein-complex assay
[10] = In vivo antitumor efficacy in nude mice by injecting a dose of 25 mg/kg, as HCl salt in saline solution, iv and the total drug exposure was determined. (0-24hr); assay type: ADME, organism-based; parameters: time < 24 hr, dose 25 mg/kg, route intravenous; conditions: mouse
[11] = In vivo antitumor efficacy in nude mice by injecting a dose of 25 mg/kg, as HCl salt in saline solution, perorally and the total drug exposure was determined (0-24hr); assay type: ADME, organism-based; parameters: time < 24 hr, dose 25 mg/kg, route oral; conditions: mouse, po
[12] = Oral bioavailability in mouse (nude) (dose 25 mg/kg i.v.); assay type: ADME, organism-based; conditions: in vivo
[13] = as §2; assay type: ADME, organism-based; parameters: dose 25 mg/kg, route oral; conditions: mouse; remark: listed apart in the source
Mus musculus [14] = assay: In vivo antitumor efficacy in nude mice by injecting a dose of 25 mg/kg, as HCl salt in saline solution, perorally and the duration of action was reported; assay type: ADME, organism-based; parameters: dose 25 mg/kg, route oral; conditions: po
[15] = In vivo antitumor efficacy in nude mice by injecting a dose of 25 mg/kg, as HCl salt in saline solution, iv and the serum half-life was determined; assay type: ADME, organism-based; parameters: dose 25 mg/kg, route intravenous; conditions: mouse

COCC[C@H]1CN(C2c3ccc(Cl)cc3CCc3cc(Br)cnc32)CCN1C(=O)Cc1cc[n+]([O-])cc1 (stereo not given in full)
AUC at 24 h [1]: 19900 ng·h/mL | Cmax [2]: 9 µM | Time above IC50 (Mus musculus [3]): 7 h | pIC50 [4]: > 6.60 | pIC50 [5]: 7.47

CC(C)(C(=O)N1CCN(C2c3ccc(Cl)cc3CCc3cc(Br)cnc32)CC1)c1ccc[n+]([O-])c1 (stereo not given)
AUC at 24 h [6]: 25000 ng·h/mL | AUC at 24 h [1]: 11700 ng·h/mL | bioavailability [7]: 47% | Cmax [2]: 11 µM | Time above IC50 (Mus musculus [3]): 4 h | half-life [8]: 36 min | pIC50 [4]: 5.66 | pIC50 [5]: 6.42

O=C(Cc1ccccn1)N1CCN(C2c3ccc(Cl)cc3CCc3cccnc32)CC1 (stereo not given)
pIC50 [9]: < 4.34

O=C(CN1C(=O)c2ccccc2C1=O)N1CCN(C2c3ccc(Cl)cc3CCc3cccnc32)CC1 (stereo not given)
pIC50 [9]: < 4.40

O=C(C(c1ccccc1)c1ccccc1)N1CCN(C2c3ccc(Cl)cc3CCc3cccnc32)CC1 (stereo not given)
pIC50 [9]: < 4.30

O=C(Nc1ccccn1)N1CCN(C2c3ccc(Cl)cc3CCc3cccnc32)CC1 (stereo not given)
pIC50 [4]: 5.89 | pIC50 [9]: < 4.34

O=C(Nc1ccc[n+]([O-])c1)N1CCN(C2c3ccc(Cl)cc3CCc3cc(Br)cnc32)CC1 (stereo not given)
pIC50 [4]: 5.44 | pIC50 [5]: 6.62

O=C(Oc1cccnc1)N1CCN([C@@H]2c3ccc(Cl)cc3CCc3cccnc32)CC1
pIC50 [4]: 5.16 | pIC50 [5]: 5.89

CC(=O)N1CCC(CC(=O)N2CCN(C3c4ccc(Cl)cc4CCc4cccnc43)CC2)CC1 (stereo not given)
pIC50 [4]: 5.57 | pIC50 [5]: 6.06

CN(C)c1ccc(CC(=O)N2CCN(C3c4ccc(Cl)cc4CCc4cccnc43)CC2)cc1 (stereo not given)
pIC50 [9]: 4.38

CN1CCC(NC(=O)N2CCN(C3c4ccc(Cl)cc4CCc4cc(Br)cnc43)CC2)CC1 (stereo not given)
pIC50 [4]: 6.28 | pIC50 [5]: 7.39 | pIC50 [9]: < 4.42

CN1CCC(OC(=O)N2CCN(C3c4ccc(Cl)cc4CCc4cc(Br)cnc43)CC2)CC1 (stereo not given)
pIC50 [4]: < 5.30 | pIC50 [5]: 6.51

CCCNC(=O)N1CCC(CC(=O)N2CCN(C3c4ccc(Cl)cc4CCc4cc(Br)cnc43)CC2)CC1 (stereo not given)
pIC50 [4]: 5.82 | pIC50 [5]: 7.00 | pIC50 [9]: < 4.48

O=C(Cc1cc[n+]([O-])cc1)N1CCN([C@H]2c3ccc(Cl)cc3CCc3cccnc32)CC1
AUC at 24 h [1]: 15500 ng·h/mL | AUC at 24 h [10]: 21500 ng·h/mL | bioavailability [7]: 72% | Cmax [2]: 10 µM | Time above IC50 (Mus musculus [3]): 4 h | half-life [8]: 48 min | pIC50 [4]: 5.30 | pIC50 [5]: 6.31

O=C(Nc1cccnc1)N1CCN(C2c3ccc(Cl)cc3CCc3cc(Br)cnc32)CC1 (stereo not given)
pIC50 [4]: 5.43 | pIC50 [5]: 6.68 | pIC50 [9]: < 5.00

CC(=O)N1CCC(CC(=O)N2CCN(C3c4ccc(Cl)cc4CCc4cc(Br)cnc43)CC2)CC1 (stereo not given)
AUC at 24 h [10]: 9510 ng·h/mL | AUC at 24 h [11]: 2740 ng·h/mL | bioavailability [12]: 28.8% | Cmax [13]: 3 µM | Time above IC50 (Mus musculus [14]): 2 h | half-life [15]: 22.2 min | pIC50 [4]: 6.23 | pIC50 [5]: 6.99 | pIC50 [9]: < 4.47

CN1CCCC(CC(=O)N2CCN(C3c4ccc(Cl)cc4CCc4cccnc43)CC2)C1 (stereo not given)
pIC50 [4]: 5.62 | pIC50 [5]: 5.92

O=C(Oc1cccnc1)N1CCN(C2c3ccc(Cl)cc3CCc3cccnc32)CC1 (stereo not given)
pIC50 [4]: 5.52 | pIC50 [5]: 6.30

CC(=O)N1CCC(CC(=O)N2CCN([C@H]3c4ccc(Cl)cc4CCc4cccnc43)CC2)CC1
pIC50 [4]: 5.21 | pIC50 [5]: 5.80

CN1CCCC(CC(=O)N2CCN(C3c4ccc(Cl)cc4CCc4cc(Br)cnc43)CC2)C1 (stereo not given)
AUC at 24 h [10]: 14900 ng·h/mL | AUC at 24 h [11]: 17000 ng·h/mL | bioavailability [12]: 100% | Cmax [13]: 2 µM | Time above IC50 (Mus musculus [14]): 24 h | half-life [15]: 342 min | pIC50 [9]: < 4.42

CC(C)(C(=O)N1CCN(C2c3ccc(Cl)cc3CCc3cc(Br)cnc32)CC1)c1cccnc1 (stereo not given)
pIC50 [4]: 6.05 | pIC50 [5]: 6.52

O=C(Cc1ccc[n+]([O-])c1)N1CCN(C2c3ccc(Cl)cc3CCc3cccnc32)CC1 (stereo not given)
AUC at 24 h [6]: 12300 ng·h/mL | AUC at 24 h [1]: 11000 ng·h/mL | bioavailability [7]: 89% | Cmax [2]: 12 µM | Time above IC50 (Mus musculus [3]): 4 h | half-life [8]: 36 min

O=C(Oc1cccnc1)N1CCN([C@H]2c3ccc(Cl)cc3CCc3cccnc32)CC1
pIC50 [4]: 5.41 | pIC50 [5]: 6.09

CN1CCC(CC(=O)N2CCN([C@@H]3c4ccc(Cl)cc4CCc4cc(Br)cnc43)CC2)CC1
pIC50 [9]: < 4.42

O=C(Oc1ccc[n+]([O-])c1)N1CCN(C2c3ccc(Cl)cc3CCc3cc(Br)cnc32)CC1 (stereo not given)
pIC50 [4]: 5.22 | pIC50 [5]: 6.55

O=C(Nc1ccccc1)N1CCN(C2c3ccc(Cl)cc3CCc3cccnc32)CC1 (stereo not given)
pIC50 [5]: 5.96 | pIC50 [9]: < 4.40

O=C(Nc1cc[n+]([O-])cc1)N1CCN(C2c3ccc(Cl)cc3CCc3cc(Br)cnc32)CC1 (stereo not given)
pIC50 [4]: 5.24 | pIC50 [5]: 6.68

CCCC[C@H]1CN(C2c3ccc(Cl)cc3CCc3cc(Br)cnc32)CCN1C(=O)CC1CCN(C(N)=O)CC1 (stereo not given in full)
pIC50 [4]: 6.22 | pIC50 [5]: 7.57

N[C@@H](CO)C(=O)N1CCC(CC(=O)N2CCN(C3c4ccc(Cl)cc4CCc4cc(Br)cnc43)CC2)CC1 (stereo not given in full)
pIC50 [4]: 5.98 | pIC50 [5]: 6.98 | pIC50 [9]: < 4.48

CCCC[C@H]1CN(C2c3ccc(Cl)cc3CCc3cc(Br)cnc32)CCN1C(=O)Cc1cc[n+]([O-])cc1 (stereo not given in full)
AUC at 24 h [1]: 43200 ng·h/mL | AUC at 24 h [10]: 91400 ng·h/mL | bioavailability [7]: 47% | Cmax [2]: 11.5 µM | Time above IC50 (Mus musculus [3]): 7 h | half-life [8]: 120 min | pIC50 [4]: 6.20 | pIC50 [5]: 7.22 | pIC50 [9]: < 4.47

CN1CCC(CC(=O)N2CCN([C@H]3c4ccc(Cl)cc4CCc4cc(Br)cnc43)CC2)CC1
pIC50 [9]: < 4.42

O=C(/C=C/c1cccnc1)N1CCN(C2c3ccc(Cl)cc3CCc3cccnc32)CC1 (stereo not given)
pIC50 [5]: 5.59 | pIC50 [9]: < 4.30

CN1CCC(CC(=O)N2CCN(C3c4ccc(Cl)cc4CCc4c(Cl)ccnc43)CC2)CC1 (stereo not given)
pIC50 [4]: 5.24 | pIC50 [5]: 6.35

CNC(=O)N1CCC(CC(=O)N2CCN(C3c4ccc(Cl)cc4CCc4cc(Br)cnc43)CC2)CC1 (stereo not given)
AUC at 24 h [10]: 9900 ng·h/mL | AUC at 24 h [11]: 33300 ng·h/mL | bioavailability [12]: 100% | Cmax [13]: 80 µM | Time above IC50 (Mus musculus [14]): 4 h | half-life [15]: 30 min | pIC50 [4]: 6.12 | pIC50 [5]: 7.30 | pIC50 [9]: < 4.46

O=C(CC1CCNCC1)N1CCN(C2c3ccc(Cl)cc3CCc3cc(Br)cnc32)CC1 (stereo not given)
AUC at 24 h [10]: 27200 ng·h/mL | AUC at 24 h [11]: 17600 ng·h/mL | bioavailability [12]: 65% | Cmax [13]: 3 µM | Time above IC50 (Mus musculus [14]): 24 h | half-life [15]: 120 min | pIC50 [4]: 6.77 | pIC50 [5]: 7.14 | pIC50 [9]: < 4.42

O=C(Nc1cccnc1)N1CCN(C2c3ccc(Cl)cc3CCc3cccnc32)CC1 (stereo not given)
pIC50 [4]: 5.32 | pIC50 [9]: < 4.34

CC(=O)C1CCC(C(=O)N2CCN(C3c4ccc(Cl)cc4CCc4cccnc43)CC2)CC1 (stereo not given)
pIC50 [4]: 5.31 | pIC50 [5]: 5.91 | pIC50 [9]: < 4.37

O=C(CC1CCNCC1)N1CCN([C@@H]2c3ccc(Cl)cc3CCc3cc(Br)cnc32)CC1
pIC50 [4]: 6.25 | pIC50 [5]: 7.06

O=C(Nc1cccnc1)N1CCN([C@H]2c3ccc(Cl)cc3CCc3cccnc32)CC1
pIC50 [4]: 5.14 | pIC50 [5]: 6.34

O=C(Cc1cccnc1)N1CCN(C2c3ccc(Cl)cc3CCc3cc(Br)cnc32)CC1 (stereo not given)
pIC50 [4]: 6.07 | pIC50 [5]: 6.77 | pIC50 [9]: < 5.00

O=C(Cc1ccc(Br)cc1)N1CCN(C2c3ccc(Cl)cc3CCc3cccnc32)CC1 (stereo not given)
pIC50 [4]: 5.29 | pIC50 [9]: < 4.30

O=C(Nc1ccncc1)N1CCN(C2c3ccc(Cl)cc3CCc3cccnc32)CC1 (stereo not given)
pIC50 [9]: < 4.40
